Measured values reported in ChEMBL document CHEMBL1124257, “An examination of O-2-isocephems as orally absorbable antibiotics” (J Med Chem, 1988).
≈ marks a conversion by molar mass, not a printed value.

Key:
Escherichia coli [1] = experiment: Minimum inhibitory concentration (MIC) against Escherichia coli by 2-fold microdilution technique.; format: functional
Procedure, shortened: (§1)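 For each organism, an overnight culture was grown in Mueller-Hinton broth at 37 °C. Twofold microtiter dilutions in Nutrient Broth covered 0.005–125 µg/mL. Each well received about 10^4 organisms, and plates were incubated 18 h at 37 °C. MIC was the lowest concentration giving no visible growth.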

Escherichia coli [2] = experiment: Minimum inhibitory concentration (MIC) […] against Escherichia coli.; format: functional; procedure, shortened: as §1
Haemophilus influenzae = experiment: Minimum inhibitory concentration (MIC) against Haemophilus influenzae by 2-fold microdilution technique.; format: functional; procedure, shortened: as §1
Klebsiella pneumoniae = experiment: Minimum inhibitory concentration (MIC) against Klebsiella pneumoniae by 2-fold microdilution technique.; format: functional; procedure, shortened: as §1
Escherichia coli [3] = experiment: Protective dose (PD50) against Escherichia coli infected mice; format: functional; details: read-out: PD50
Procedure, shortened: (§2)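 Male Swiss-Webster mice (20 ± 2 g) were challenged intraperitoneally with enough bacteria to kill untreated controls within 72 h. Drug was given orally by gavage twice: at 0 and 2 h after E. coli challenge, or at 1 and 3.5 h after S. pneumoniae challenge. PD50 is the dose in mg/kg per dose that protects 50% of animals.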

Streptococcus pneumoniae [4] = experiment: Protective dose (PD50) against Streptococcus pneumoniae infected mice; format: functional; details: for ED50: Streptococcus pneumoniae, read-out: PD50; procedure, shortened: as §2
Proteus mirabilis = experiment: Minimum inhibitory concentration (MIC) against Proteus mirabilis by 2-fold microdilution technique.; format: functional; procedure, shortened: as §1
Streptococcus pneumoniae [5] = experiment: Minimum inhibitory concentration (MIC) against Streptococcus pneumoniae by 2-fold microdilution technique; format: functional; procedure, shortened: as §1
Streptococcus pneumoniae [6] = experiment: Minimum inhibitory concentration (MIC) […] against Streptococcus pneumoniae.; format: functional; procedure, shortened: as §1
Enterococcus faecalis = experiment: Minimum inhibitory concentration (MIC) against Streptococcus faecalis by 2-fold microdilution technique.; format: functional; procedure, shortened: as §1
Streptococcus pyogenes = experiment: Minimum inhibitory concentration (MIC) against Streptococcus pyogenes by 2-fold microdilution technique; format: functional; procedure, shortened: as §1
Staphylococcus aureus = experiment: Minimum inhibitory concentration (MIC) against Staphylococcus aureus by 2-fold microdilution technique.; format: functional; procedure, shortened: as §1
Mus musculus [7] = experiment: Area under curve(AUC) was measured in mice after oral administration.; format: ADME, organism-based; parameters: concentration or dose not given beside the values; unit not given here; details: in vivo
Procedure, shortened: (§3)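 Male Swiss-Webster mice (20 ± 2 g) were given a single 50 mg/kg oral dose by gavage. Blood concentrations and urine levels were measured by microbiological assay, and urinary recovery was taken over 0–6 h.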

[8] = (§4) Cmax was measured in mice after an oral dose of 50 mg/kg.; format: ADME, organism-based; parameters: dose 50 mg/kg, route oral; details: mouse, in vivo; procedure, shortened: as §3
[9] = Half life was measured.; format: ADME; procedure, shortened: as §3
Mus musculus [10] = organism: Mus musculus; experiment: Percentage of dose recovered after 0-6 hr in the urine of mice was measured.; format: ADME, organism-based; details: in vivo; procedure, shortened: as §3
Mus musculus [11] = experiment: Area under curve(AUC) was measured in mice after oral administration (50 mg/kg); format: ADME, organism-based; details: in vivo; procedure, shortened: as §3
Mus musculus [12] = experiment: as §4; format: ADME, organism-based; parameters: dose 50 mg/kg, route oral; details: in vivo; procedure, shortened: as §3
[13] = Escherichia coli, read-out: MIC
[14] = Haemophilus influenzae, read-out: MIC
[15] = Klebsiella pneumoniae, read-out: MIC
[16] = Proteus mirabilis, read-out: MIC
[17] = Streptococcus pneumoniae, read-out: MIC
[18] = Enterococcus faecalis, read-out: MIC
[19] = Streptococcus pyogenes, read-out: MIC
[20] = Staphylococcus aureus, read-out: MIC

| Compound | MIC (Escherichia coli [1]; [13]) [µg/mL] | MIC (Escherichia coli [2]; [13]) [µg/mL] | MIC (Haemophilus influenzae; [14]) [µg/mL] | MIC (Klebsiella pneumoniae; [15]) [µg/mL] | ED50 (Escherichia coli [3]) [mg/kg] | ED50 (Streptococcus pneumoniae [4]) [mg/kg] | MIC (Proteus mirabilis; [16]) [µg/mL] | MIC (Streptococcus pneumoniae [5]; [17]) [µg/mL] | MIC (Streptococcus pneumoniae [6]; [17]) [µg/mL] | MIC (Enterococcus faecalis; [18]) [µg/mL] | MIC (Streptococcus pyogenes; [19]) [µg/mL] | MIC (Staphylococcus aureus; [20]) [µg/mL] | AUC (Mus musculus [7]) | Cmax [8] [ng/mL] | half-life [9] [min] | Urinary recovery (% of dose, 0-6 h) (Mus musculus [10]) [%] | other results |
| --- | --- | --- | --- | --- | --- | --- | --- | --- | --- | --- | --- | --- | --- | --- | --- | --- | --- |
| CC1=C(C(=O)O)N2C(=O)[C@@H](NC(=O)[C@H](N)c3ccc(O)cc3)[C@H]2CO1 | 8 (≈ 23 µM) | 8 (≈ 23 µM) | 8 (≈ 23 µM) | 8 (≈ 23 µM) | 11 | 2.1 | 4 (≈ 11.5 µM) | 0.13 (≈ 0.374 µM) | 0.13 (≈ 0.374 µM) | 16 (≈ 46.1 µM) | 0.13 (≈ 0.374 µM) | 1 (≈ 2.88 µM) |  |  |  |  |  |
| C=CC1=C(C(=O)O)N2C(=O)[C@@H](NC(=O)[C@H](N)c3ccc(O)cc3)[C@H]2SC1 | 4 (≈ 10.7 µM) |  |  | 16 (≈ 42.6 µM) |  |  | 4 (≈ 10.7 µM) | 0.03 (≈ 0.0799 µM) |  | 2 (≈ 5.33 µM) | 0.03 (≈ 0.0799 µM) | 0.25 (≈ 0.666 µM) | 21 | 22000 | 29 |  |  |
| C=CCC1=C(C(=O)O)N2C(=O)[C@@H](NC(=O)[C@H](N)c3ccc(O)cc3)[C@H]2SC1 | 4 (≈ 10.3 µM) |  | 1 (≈ 2.57 µM) | 4 (≈ 10.3 µM) |  |  | 1 (≈ 2.57 µM) | 0.03 (≈ 0.077 µM) |  | 18 (≈ 46.2 µM) | 0.016 (≈ 0.0411 µM) | 0.13 (≈ 0.334 µM) | 41 | 45000 | 34 | 79 |  |
| N[C@@H](C(=O)N[C@@H]1C(=O)N2C(C(=O)O)=C(C3CC3)OC[C@H]12)c1ccc(O)cc1 | 4 (≈ 10.7 µM) | 4 (≈ 10.7 µM) | 8 (≈ 21.4 µM) | 16 (≈ 42.9 µM) | > 50 | 3.6 | 2 (≈ 5.36 µM) | 0.03 (≈ 0.0804 µM) | 0.03 (≈ 0.0804 µM) | 1 (≈ 2.68 µM) | 0.016 (≈ 0.0429 µM) | 0.25 (≈ 0.67 µM) |  |  |  |  |  |
| C=CC1=C(C(=O)O)N2C(=O)[C@@H](NC(=O)[C@H](N)c3ccc(O)cc3)[C@H]2CO1 | 2 (≈ 5.57 µM) | 2 (≈ 5.57 µM) | 1 (≈ 2.78 µM) | 8 (≈ 22.3 µM) | 2.1 | 0.8 | 0.5 (≈ 1.39 µM) | 0.03 (≈ 0.0835 µM) | 0.03 (≈ 0.0835 µM) | 0.5 (≈ 1.39 µM) | 0.016 (≈ 0.0445 µM) | 0.13 (≈ 0.362 µM) |  | 26000 | 39 | 73 | AUC (Mus musculus [11]): 30 µg/mL |
| N[C@@H](C(=O)N[C@@H]1C(=O)N2C(C(=O)O)=C(/C=C/C(F)(F)F)OC[C@H]12)c1ccc(O)cc1 | 4 (≈ 9.36 µM) | 4 (≈ 9.36 µM) | 2 (≈ 4.68 µM) | 16 (≈ 37.4 µM) | > 50 | > 12.5 | 16 (≈ 37.4 µM) | 0.016 (≈ 0.0374 µM) | 0.016 (≈ 0.0374 µM) | 0.13 (≈ 0.304 µM) | 0.008 (≈ 0.0187 µM) | 0.5 (≈ 1.17 µM) |  |  |  |  |  |
| CCCC1=C(C(=O)O)N2C(=O)[C@@H](NC(=O)[C@H](N)c3ccc(O)cc3)[C@H]2CO1 | 2 (≈ 5.33 µM) |  |  | 16 (≈ 42.6 µM) |  |  | 4 (≈ 10.7 µM) | 0.008 (≈ 0.0213 µM) |  | 0.03 (≈ 0.0799 µM) | 0.004 (≈ 0.0107 µM) | 0.06 (≈ 0.16 µM) |  |  |  |  |  |
| N[C@@H](C(=O)N[C@@H]1C(=O)N2C(C(=O)O)=COC[C@H]12)c1ccc(O)cc1 | 4 (≈ 12 µM) | 4 (≈ 12 µM) | 2 (≈ 6 µM) | 8 (≈ 24 µM) | 6.2 | 33 | 4 (≈ 12 µM) | 1 (≈ 3 µM) | 1 (≈ 3 µM) | 32 (≈ 96 µM) | 0.25 (≈ 0.75 µM) | 1 (≈ 3 µM) |  |  |  |  |  |
| C=CCC1=C(C(=O)O)N2C(=O)[C@@H](NC(=O)[C@H](N)c3ccc(O)cc3)[C@H]2CO1 | 2 (≈ 5.36 µM) | 4 (≈ 10.7 µM) | 2 (≈ 5.36 µM) | 16 (≈ 42.9 µM) | 9.2 | 1 | 1 (≈ 2.68 µM) | 0.03 (≈ 0.0804 µM) | 0.016 (≈ 0.0429 µM) | 1 (≈ 2.68 µM) | 0.008 (≈ 0.0214 µM) | 0.13 (≈ 0.348 µM) | 32 | 31000 | 32 | 46 |  |
| N[C@@H](C(=O)N[C@@H]1C(=O)N2C(C(=O)O)=C(/C=C\C(F)(F)F)OC[C@H]12)c1ccc(O)cc1 (relative stereo) | 2 (≈ 4.68 µM) | 2 (≈ 4.68 µM) | 2 (≈ 4.68 µM) | 32 (≈ 74.9 µM) | > 50 | 2.7 | 16 (≈ 37.4 µM) | 0.016 (≈ 0.0374 µM) | 0.016 (≈ 0.0374 µM) | 0.06 (≈ 0.14 µM) | 0.008 (≈ 0.0187 µM) | 0.5 (≈ 1.17 µM) |  |  |  |  |  |
| C/C=C\C1=C(C(=O)O)N2C(=O)[C@@H](NC(=O)[C@H](N)c3ccc(O)cc3)[C@H]2CO1 (relative stereo) | 2 (≈ 5.36 µM) | 2 (≈ 5.36 µM) | 2 (≈ 5.36 µM) | 16 (≈ 42.9 µM) | 19 | 0.3 | 1 (≈ 2.68 µM) | 0.03 (≈ 0.0804 µM) | 0.03 (≈ 0.0804 µM) | 1 (≈ 2.68 µM) | 0.016 (≈ 0.0429 µM) | 0.25 (≈ 0.67 µM) | 23 | 15000 | 52 | 25 |  |
| C/C=C/C1=C(C(=O)O)N2C(=O)[C@@H](NC(=O)[C@H](N)c3ccc(O)cc3)[C@H]2CO1 (relative stereo) | 2 (≈ 5.36 µM) | 2 (≈ 5.36 µM) | 2 (≈ 5.36 µM) | 8 (≈ 21.4 µM) | > 50 | 1.8 | 0.5 (≈ 1.34 µM) | 0.03 (≈ 0.0804 µM) | 0.03 (≈ 0.0804 µM) | 1 (≈ 2.68 µM) | 0.016 (≈ 0.0429 µM) | 0.25 (≈ 0.67 µM) | 30 | 11000 | 110 | 5 |  |
| C/C=C/C1=C(C(=O)O)N2C(=O)[C@@H](NC(=O)[C@H](N)c3ccc(O)cc3)[C@H]2SC1.O (relative stereo; 56) [CEFPROZIL, (E)-] |  |  | 2 |  | 1.2 | 0.4 |  | 0.03 |  | 2 | 0.016 | 0.13 | 42 | 46000 | 29 | 85 | MIC (Escherichia coli [1]): 1 µg/mL; MIC (Escherichia coli [2]): 2 µg/mL; MIC (Klebsiella pneumoniae): 2 µg/mL; MIC (Proteus mirabilis): 0.25 µg/mL; MIC (Streptococcus pneumoniae [6]): 0.016 µg/mL |
| C/C=C/C1=C(C(=O)O)N2C(=O)[C@@H](NC(=O)[C@H](N)c3ccc(O)cc3)[C@H]2SC1.O (relative stereo; 57) [CEFPROZIL, (E)-] |  |  |  |  |  |  |  |  |  |  |  |  | 45 |  |  | 65 | Cmax (Mus musculus [12]): 35000 ng/mL; T1/2 [9]: 47 min; MIC (Escherichia coli [1]): 8 µg/mL; MIC (Escherichia coli [2]): 8 µg/mL; MIC (Haemophilus influenzae): 4 µg/mL; MIC (Klebsiella pneumoniae): 8 µg/mL; PD50 (Streptococcus pneumoniae [4]): 0.5 mg/kg; MIC (Proteus mirabilis): 1 µg/mL; MIC (Streptococcus pneumoniae [5]): 0.06 µg/mL; MIC (Streptococcus pneumoniae [6]): 0.06 µg/mL; MIC (Enterococcus faecalis): 4 µg/mL; MIC (Streptococcus pyogenes): 0.03 µg/mL; MIC (Staphylococcus aureus): 0.25 µg/mL |
| N[C@@H](C(=O)N[C@@H]1C(=O)N2C(C(=O)O)=C(Cl)CS[C@H]12)c1ccccc1.O [CEFACLOR] | 1 |  | 1 | 1 |  |  | 0.25 | 0.5 |  | 16 | 0.25 | 0.25 |  |  |  |  |  |
| CC1=C(C(=O)O)N2C(=O)[C@@H](NC(=O)[C@H](N)c3ccccc3)[C@H]2SC1 [CEPHALEXIN ANHYDROUS] | 8 (≈ 23 µM) |  | 4 (≈ 11.5 µM) | 16 (≈ 46.1 µM) |  |  | 4 (≈ 11.5 µM) | 0.5 (≈ 1.44 µM) |  | 32 (≈ 92.1 µM) | 0.5 (≈ 1.44 µM) | 0.5 (≈ 1.44 µM) |  |  |  |  |  |
